In ChEMBL document CHEMBL1154183, “Structure-based optimization of potent and selective inhibitors of the tyrosine kinase erythropoietin producing human hepatocellular carcinoma receptor B4 (EphB4)” (J Med Chem, 2009):

Experiments:
[1] = target: LIM domain kinase 1 (Homo sapiens) (UniProt P53667); experiment: Binding affinity to LIMK1 assessed as percentage of kinase remaining bound to the bead at 1 uM by T7 phage display based binding assay
In short: (§1)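 Competition binding assay run by a contract lab. Each kinase was expressed as a fusion to T7 phage, full-length for small kinases and catalytic domain for large ones. Phage were mixed with an immobilized known kinase inhibitor on streptavidin magnetic beads and with test compound at a single 1 μM. Kinase/phage still bound to the beads was quantified by qPCR and expressed as % of DMSO control.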

[2] = target: LIM domain kinase 2 (Homo sapiens) (UniProt P53671); experiment: Binding affinity to LIMK2 assessed as percentage of kinase remaining bound to the bead at 1 uM by T7 phage display based binding assay; in short: as §1
[3] = target: Tyrosine-protein kinase Lyn (Homo sapiens) (UniProt P07948); experiment: Binding affinity to LYN assessed as percentage of kinase remaining bound to the bead at 1 uM by T7 phage display based binding assay; in short: as §1
Tyrosine-protein kinase Lyn (Homo sapiens), sequence (P07948 2-512 limits assumed): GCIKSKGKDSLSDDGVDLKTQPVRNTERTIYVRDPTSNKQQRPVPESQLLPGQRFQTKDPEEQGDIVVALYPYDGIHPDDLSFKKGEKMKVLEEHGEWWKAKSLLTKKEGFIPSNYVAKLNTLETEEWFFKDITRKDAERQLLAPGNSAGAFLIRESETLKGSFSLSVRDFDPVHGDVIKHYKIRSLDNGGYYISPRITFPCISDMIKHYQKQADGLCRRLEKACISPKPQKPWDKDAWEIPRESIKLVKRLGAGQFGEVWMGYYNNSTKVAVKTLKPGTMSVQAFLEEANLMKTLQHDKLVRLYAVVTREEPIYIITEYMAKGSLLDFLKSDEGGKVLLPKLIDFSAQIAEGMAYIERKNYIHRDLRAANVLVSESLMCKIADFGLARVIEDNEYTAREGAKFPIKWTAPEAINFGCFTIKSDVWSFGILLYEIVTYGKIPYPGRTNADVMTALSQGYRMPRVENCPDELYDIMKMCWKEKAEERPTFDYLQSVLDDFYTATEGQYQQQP

[4] = target: Serine/threonine-protein kinase Nek11 (Homo sapiens) (UniProt Q8NG66); experiment: Binding affinity to NEK11 assessed as percentage of kinase remaining bound to the bead at 1 uM by T7 phage display based binding assay; in short: as §1
Serine/threonine-protein kinase Nek11 (Homo sapiens), sequence (Q8NG66 whole entry): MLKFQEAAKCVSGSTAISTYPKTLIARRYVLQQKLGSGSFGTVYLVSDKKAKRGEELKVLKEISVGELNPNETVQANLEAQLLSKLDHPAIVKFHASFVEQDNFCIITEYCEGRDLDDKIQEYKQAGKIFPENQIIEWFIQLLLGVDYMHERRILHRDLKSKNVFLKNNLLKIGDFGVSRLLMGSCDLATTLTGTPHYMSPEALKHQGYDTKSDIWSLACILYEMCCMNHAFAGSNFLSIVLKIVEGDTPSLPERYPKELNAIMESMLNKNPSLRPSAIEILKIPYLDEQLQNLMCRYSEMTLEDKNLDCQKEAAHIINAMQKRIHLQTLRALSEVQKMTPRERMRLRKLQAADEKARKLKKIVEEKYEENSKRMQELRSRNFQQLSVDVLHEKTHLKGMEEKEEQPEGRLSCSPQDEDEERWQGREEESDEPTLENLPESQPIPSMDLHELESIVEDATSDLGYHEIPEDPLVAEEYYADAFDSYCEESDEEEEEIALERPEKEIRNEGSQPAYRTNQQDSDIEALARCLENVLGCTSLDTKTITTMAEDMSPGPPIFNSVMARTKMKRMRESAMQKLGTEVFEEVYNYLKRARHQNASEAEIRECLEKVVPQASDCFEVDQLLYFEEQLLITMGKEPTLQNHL

[5] = target: RAF proto-oncogene serine/threonine-protein kinase (Homo sapiens) (UniProt P04049); experiment: Binding affinity to RAF1 assessed as percentage of kinase remaining bound to the bead at 1 uM by T7 phage display based binding assay; in short: as §1
[6] = target: Inhibitor of nuclear factor kappa-B kinase subunit epsilon (Homo sapiens) (UniProt Q14164); experiment: Inhibition of IKKepsilon assessed as remaining enzyme activity at 1 uM relative to DMSO
In short: (§2)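 Dundee kinase panel, radiometric: [γ-33P]ATP (800 cpm/pmol) at 5, 20 or 50 μM, at or below each kinase's ATP Km; 10 mM magnesium acetate; robotic, room temperature, 30 min. Reactions started with MgATP, stopped with orthophosphoric acid, spotted onto P81 filters. Inhibitor tested at a single concentration; mean % activity of duplicates relative to DMSO control.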

[7] = target: Protein-tyrosine kinase 6 (Homo sapiens) (UniProt Q13882); experiment: Binding affinity to BRK assessed as percentage of kinase remaining bound to the bead at 1 uM by T7 phage display based binding assay; in short: as §1
Protein-tyrosine kinase 6 (Homo sapiens), sequence (Q13882 whole entry, looked up): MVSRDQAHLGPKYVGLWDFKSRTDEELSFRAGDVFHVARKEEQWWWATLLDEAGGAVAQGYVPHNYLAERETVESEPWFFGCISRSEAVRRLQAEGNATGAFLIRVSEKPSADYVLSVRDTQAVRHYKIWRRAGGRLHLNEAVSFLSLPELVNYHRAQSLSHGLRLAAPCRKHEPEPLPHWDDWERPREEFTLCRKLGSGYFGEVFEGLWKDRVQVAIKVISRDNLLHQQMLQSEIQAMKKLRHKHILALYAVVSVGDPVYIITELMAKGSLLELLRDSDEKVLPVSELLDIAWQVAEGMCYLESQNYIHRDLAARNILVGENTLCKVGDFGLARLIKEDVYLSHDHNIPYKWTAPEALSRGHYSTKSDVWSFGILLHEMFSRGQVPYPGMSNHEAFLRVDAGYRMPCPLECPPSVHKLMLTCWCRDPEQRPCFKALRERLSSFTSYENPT

[8] = target: Epidermal growth factor receptor (Homo sapiens) (UniProt P00533); experiment: Binding affinity to EGFR assessed as percentage of kinase remaining bound to the bead at 1 uM by T7 phage display based binding assay
In short: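 Kinases expressed as T7 phage fusions (full-length for small kinases, catalytic domain for large). Phage mixed with an immobilized known kinase inhibitor on streptavidin magnetic beads plus test compound at a single 1 μM concentration. Ligand displacement from the ATP site was read by quantitative PCR as % kinase/phage still bead-bound versus DMSO control. Human kinases.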

[9] = target: Ephrin type-A receptor 6 (Homo sapiens) (UniProt Q9UF33); experiment: Binding affinity to EPHA6 assessed as percentage of kinase remaining bound to the bead at 1 uM by T7 phage display based binding assay; in short: as §1
Ephrin type-A receptor 6 (Homo sapiens), sequence (Q9UF33 whole entry): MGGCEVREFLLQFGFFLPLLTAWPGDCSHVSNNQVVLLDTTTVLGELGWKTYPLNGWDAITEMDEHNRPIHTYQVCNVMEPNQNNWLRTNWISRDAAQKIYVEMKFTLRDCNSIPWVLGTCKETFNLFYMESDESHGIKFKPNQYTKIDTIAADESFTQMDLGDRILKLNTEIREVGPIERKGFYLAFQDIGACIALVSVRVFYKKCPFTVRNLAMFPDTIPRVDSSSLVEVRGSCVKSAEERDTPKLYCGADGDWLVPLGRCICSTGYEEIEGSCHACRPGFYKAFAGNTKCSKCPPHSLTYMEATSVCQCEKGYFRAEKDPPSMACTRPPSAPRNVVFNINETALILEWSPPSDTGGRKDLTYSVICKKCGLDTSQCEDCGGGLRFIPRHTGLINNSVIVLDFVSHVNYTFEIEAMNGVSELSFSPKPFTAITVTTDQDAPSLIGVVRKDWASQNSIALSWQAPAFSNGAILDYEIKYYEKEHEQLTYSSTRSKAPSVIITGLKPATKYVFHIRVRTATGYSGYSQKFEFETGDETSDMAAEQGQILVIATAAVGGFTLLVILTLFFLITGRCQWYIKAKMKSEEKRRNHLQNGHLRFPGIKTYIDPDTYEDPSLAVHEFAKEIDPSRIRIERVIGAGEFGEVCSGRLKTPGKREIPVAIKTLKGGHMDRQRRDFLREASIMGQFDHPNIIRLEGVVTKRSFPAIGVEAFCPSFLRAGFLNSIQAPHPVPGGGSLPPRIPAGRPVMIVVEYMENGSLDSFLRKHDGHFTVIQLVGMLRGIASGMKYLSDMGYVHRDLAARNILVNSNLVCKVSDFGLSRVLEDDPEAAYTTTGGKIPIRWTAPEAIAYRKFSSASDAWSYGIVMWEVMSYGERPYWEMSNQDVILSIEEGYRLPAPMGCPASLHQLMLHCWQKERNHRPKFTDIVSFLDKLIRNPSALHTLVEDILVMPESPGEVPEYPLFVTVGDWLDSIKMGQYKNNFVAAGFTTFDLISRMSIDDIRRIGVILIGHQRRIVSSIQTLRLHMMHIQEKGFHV

[10] = target: Receptor tyrosine-protein kinase erbB-3 (Homo sapiens) (UniProt P21860); experiment: Binding affinity to ERBB3 assessed as percentage of kinase remaining bound to the bead at 1 uM by T7 phage display based binding assay; in short: as §1
[11] = target: Serine/threonine-protein kinase pim-2 (Homo sapiens) (UniProt Q9P1W9); experiment: Inhibition of PIM2 assessed as remaining enzyme activity at 1 uM relative to DMSO
Serine/threonine-protein kinase pim-2 (Homo sapiens), sequence (Q9P1W9 whole entry, looked up): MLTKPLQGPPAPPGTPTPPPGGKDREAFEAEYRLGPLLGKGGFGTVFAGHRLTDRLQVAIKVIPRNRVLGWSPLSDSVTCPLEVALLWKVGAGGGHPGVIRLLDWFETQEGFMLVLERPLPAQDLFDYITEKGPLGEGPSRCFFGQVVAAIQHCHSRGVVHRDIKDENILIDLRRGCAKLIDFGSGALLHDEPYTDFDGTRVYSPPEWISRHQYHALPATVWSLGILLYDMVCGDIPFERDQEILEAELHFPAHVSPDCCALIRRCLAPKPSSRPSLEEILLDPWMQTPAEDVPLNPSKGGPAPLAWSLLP

[12] = target: SRSF protein kinase 1 (Homo sapiens) (UniProt Q96SB4); experiment: Inhibition of SRPK1 assessed as remaining enzyme activity at 1 uM relative to DMSO
SRSF protein kinase 1 (Homo sapiens), sequence (Q96SB4 whole entry): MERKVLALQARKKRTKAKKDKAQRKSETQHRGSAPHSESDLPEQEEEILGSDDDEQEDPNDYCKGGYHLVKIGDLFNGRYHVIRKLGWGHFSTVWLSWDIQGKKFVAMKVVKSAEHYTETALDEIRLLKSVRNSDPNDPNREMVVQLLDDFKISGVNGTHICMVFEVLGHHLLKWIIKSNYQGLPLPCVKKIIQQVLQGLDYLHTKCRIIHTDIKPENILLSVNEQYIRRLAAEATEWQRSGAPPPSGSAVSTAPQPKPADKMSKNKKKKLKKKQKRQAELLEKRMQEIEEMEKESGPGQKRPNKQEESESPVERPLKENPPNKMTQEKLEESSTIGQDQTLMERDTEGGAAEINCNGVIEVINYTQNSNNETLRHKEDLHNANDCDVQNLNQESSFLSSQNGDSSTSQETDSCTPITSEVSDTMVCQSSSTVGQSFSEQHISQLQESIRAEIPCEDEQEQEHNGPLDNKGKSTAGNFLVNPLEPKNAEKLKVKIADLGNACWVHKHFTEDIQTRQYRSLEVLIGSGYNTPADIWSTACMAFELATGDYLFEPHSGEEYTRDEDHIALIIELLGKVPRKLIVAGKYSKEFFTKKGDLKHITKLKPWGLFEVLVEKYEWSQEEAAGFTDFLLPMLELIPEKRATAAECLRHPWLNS

[13] = target: Mitogen-activated protein kinase 14 (Homo sapiens) (UniProt Q16539); experiment: Inhibition of p38alpha assessed as remaining enzyme activity at 1 uM relative to DMSO
[14] = target: Serine/threonine-protein kinase Sgk1 (Homo sapiens) (UniProt O00141); experiment: Inhibition of SGK1 assessed as remaining enzyme activity at 1 uM relative to DMSO
Serine/threonine-protein kinase Sgk1 (Homo sapiens), sequence (O00141 whole entry): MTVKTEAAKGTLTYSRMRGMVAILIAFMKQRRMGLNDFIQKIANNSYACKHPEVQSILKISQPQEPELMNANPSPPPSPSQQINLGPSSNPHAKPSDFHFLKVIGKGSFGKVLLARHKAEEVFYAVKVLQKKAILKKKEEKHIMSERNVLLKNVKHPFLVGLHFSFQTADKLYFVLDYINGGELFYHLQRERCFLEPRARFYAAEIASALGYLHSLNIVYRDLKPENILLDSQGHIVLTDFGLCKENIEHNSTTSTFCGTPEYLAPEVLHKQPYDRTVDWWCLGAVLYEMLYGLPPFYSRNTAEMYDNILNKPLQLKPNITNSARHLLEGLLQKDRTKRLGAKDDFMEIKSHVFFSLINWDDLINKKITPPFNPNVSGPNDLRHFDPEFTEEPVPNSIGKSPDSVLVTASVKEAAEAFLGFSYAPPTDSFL

[15] = target: Protein kinase C zeta type (Homo sapiens) (UniProt Q05513); experiment: Inhibition of PKCzeta assessed as remaining enzyme activity at 1 uM relative to DMSO
[16] = target: Serine/threonine-protein kinase Chk2 (Homo sapiens) (UniProt O96017); experiment: Inhibition of CHK2 assessed as remaining enzyme activity at 1 uM relative to DMSO; in short: as §2
Serine/threonine-protein kinase Chk2 (Homo sapiens), sequence (O96017 whole entry): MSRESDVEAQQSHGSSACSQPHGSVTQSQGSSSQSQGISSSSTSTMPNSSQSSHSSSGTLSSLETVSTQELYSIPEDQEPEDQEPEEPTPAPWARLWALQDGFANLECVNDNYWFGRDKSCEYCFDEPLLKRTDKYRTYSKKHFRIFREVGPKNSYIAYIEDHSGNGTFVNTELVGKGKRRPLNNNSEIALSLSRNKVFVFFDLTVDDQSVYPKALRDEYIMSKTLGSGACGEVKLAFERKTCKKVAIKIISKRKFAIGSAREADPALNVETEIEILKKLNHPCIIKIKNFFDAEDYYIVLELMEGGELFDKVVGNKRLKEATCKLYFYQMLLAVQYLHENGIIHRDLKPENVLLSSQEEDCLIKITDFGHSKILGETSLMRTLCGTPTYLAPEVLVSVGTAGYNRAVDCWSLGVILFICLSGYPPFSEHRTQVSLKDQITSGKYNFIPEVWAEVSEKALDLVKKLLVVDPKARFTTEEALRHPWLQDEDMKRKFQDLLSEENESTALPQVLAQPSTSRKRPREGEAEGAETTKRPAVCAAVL

[17] = target: Cyclin-dependent kinase 2 (Homo sapiens) (UniProt P24941); experiment: Inhibition of CDK2 assessed as remaining enzyme activity at 1 uM relative to DMSO; in short: as §2
[18] = target: Dual specificity mitogen-activated protein kinase kinase 1 (Homo sapiens) (UniProt Q02750); experiment: Inhibition of MKK1 assessed as remaining enzyme activity at 3 uM relative to DMSO
Dual specificity mitogen-activated protein kinase kinase 1 (Homo sapiens), sequence (Q02750 whole entry): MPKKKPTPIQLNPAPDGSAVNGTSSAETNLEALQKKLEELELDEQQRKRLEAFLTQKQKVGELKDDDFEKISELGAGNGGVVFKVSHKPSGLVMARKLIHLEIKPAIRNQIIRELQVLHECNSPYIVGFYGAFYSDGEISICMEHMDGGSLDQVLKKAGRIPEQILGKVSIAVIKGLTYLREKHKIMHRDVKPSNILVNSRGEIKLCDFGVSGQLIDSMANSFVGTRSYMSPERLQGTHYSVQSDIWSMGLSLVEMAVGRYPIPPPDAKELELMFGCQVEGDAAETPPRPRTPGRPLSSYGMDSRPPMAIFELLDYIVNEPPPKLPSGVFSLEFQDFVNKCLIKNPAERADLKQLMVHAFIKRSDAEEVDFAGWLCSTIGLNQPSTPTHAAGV
In short: (§3)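 Radiometric kinase assay run robotically at room temperature for 30 min. Contained 10 mM magnesium acetate and [γ-33P]ATP (800 cpm/pmol) at 5, 20 or 50 μM, chosen per kinase to be at or below its ATP Km. Reactions were started with MgATP, stopped with orthophosphoric acid and spotted onto P81 filters. Result is mean % activity of duplicates at one inhibitor concentration versus DMSO control.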

[19] = target: Mitogen-activated protein kinase 3 (Homo sapiens) (UniProt P27361); experiment: Inhibition of ERK1 assessed as remaining enzyme activity at 3 uM relative to DMSO; in short: as §2
[20] = target: Mitogen-activated protein kinase 15 (Homo sapiens) (UniProt Q8TD08); experiment: Inhibition of ERK8 assessed as remaining enzyme activity at 3 uM relative to DMSO; in short: as §2
[21] = target: MAP kinase-interacting serine/threonine-protein kinase 1 (Homo sapiens) (UniProt Q9BUB5); experiment: Inhibition of MNK1 assessed as remaining enzyme activity at 3 uM relative to DMSO; in short: as §3
[22] = target: Serine/threonine-protein kinase Chk1 (Homo sapiens) (UniProt O14757); experiment: Inhibition of CHK1 assessed as remaining enzyme activity at 3 uM relative to DMSO; in short: as §2
[23] = target: Serine/threonine-protein kinase Chk2 (Homo sapiens) (UniProt O96017); experiment: Inhibition of CHK2 assessed as remaining enzyme activity at 3 uM relative to DMSO; in short: as §2
[24] = target: Eukaryotic elongation factor 2 kinase (Homo sapiens) (UniProt O00418); experiment: Inhibition of EF2K assessed as remaining enzyme activity at 3 uM relative to DMSO; in short: as §2
[25] = target: Homeodomain-interacting protein kinase 2 (Homo sapiens) (UniProt Q9H2X6); experiment: Inhibition of HIPK2 assessed as remaining enzyme activity at 3 uM relative to DMSO; in short: as §2
[26] = target: Serine/threonine-protein kinase PAK 4 (Homo sapiens) (UniProt O96013); experiment: Inhibition of PAK4 assessed as remaining enzyme activity at 3 uM relative to DMSO; in short: as §3
[27] = target: Serine/threonine-protein kinase PAK 5 (Homo sapiens) (UniProt Q9P286); experiment: Inhibition of PAK5 assessed as remaining enzyme activity at 3 uM relative to DMSO; in short: as §3

COc1ccccc1-n1c(-c2cc(O)ccc2C)cn2c3c(=O)[nH]c(=O)n(C)c3nc12
Activity [1]: 83%
Activity [2]: 78%
Activity [3]: 0.4%
Activity [4]: 67%
Activity [5]: 14%
Activity [6]: 85%
Activity [7]: 12%
Activity [8]: 8.6%
Activity [9]: 40%
Activity [10]: 78%
Activity [11]: 93%
Activity [12]: 94%
Activity [13]: 97%
Activity [14]: 78%
Activity [15]: 95%
Activity [16]: 90%
Activity [17]: 90%

COc1ccccc1-n1c(-c2ccccc2C)cn2c3c(=O)[nH]c(=O)n(C)c3nc12
Activity [18]: 70%
Activity [19]: 97%
Activity [20]: 109%
Activity [21]: 93%
Activity [22]: 93%
Activity [23]: 99%
Activity [24]: 93%
Activity [25]: 114%
Activity [26]: 93%
Activity [27]: 94%
